Laboratory results: ChEMBL document CHEMBL4425095, “Novel Cephalosporins Selectively Active on Nonreplicating Mycobacterium tuberculosis” (J Med Chem, 2016)
≈ marks a conversion by molar mass, not a printed value. Calls of active or inactive are those of the source. No cut-off for these calls is given here.

Legend:
[1] = Stability of compound in pH 2 solution assessed as parent compound remaining incubated for 4 hrs at 37 degC; type: physicochemical; conditions: read-out: Stability
How it was run: (§1)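 Percent parent compound remaining after 4 h incubation at 37 °C at the stated pH.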

[2] = test system: Mycobacterium tuberculosis; test: Bactericidal activity against wild-type replicating Mycobacterium tuberculosis H37Rv assessed as reduction in CFU in presence of beta-lactamase inhibitor clavulanate; type: functional, organism-based
[3] = Cytotoxicity against human HepG2 cells assessed as reduction in cell viability after 2 days by Celltiter-Glo reagent based assay; conditions: read-out: LD50
How it was run: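 HepG2 cells in DMEM with 10% FBS, pyruvate, glutamine and nonessential amino acids. Seeded at 3000 cells/well and exposed 2 days to compound or vehicle (≤1% DMSO final). Reported as LD50.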

[4] = Half life in mouse liver microsomes; type: ADME, Microsome
How it was run: (§2)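 Mouse and human liver microsomal stability run by a contract lab in triplicate.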

[5] = test system: Mycobacterium tuberculosis; test: Bactericidal activity against wild-type non-replicating Mycobacterium tuberculosis H37Rv incubated for 7 days measured at OD580 = 0.01 in absence of NaNO2 by charcoal agar resazurin assay; type: functional, organism-based
How it was run: (§3)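 Nonreplicating wild-type H37Rv at OD580 0.1 or 0.01 treated 7 days with or without 0.5 mM NaNO2. 10 μL spotted onto 7H11-OADC-charcoal agar and incubated 7–10 days at 37 °C. Developed with Alamar blue:Tween80 1:1 for 1 h; fluorescence read at ex 530/em 590. Complete loss of fluorescence taken as ≥2–3 log10 CFU reduction.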

Staphylococcus aureus = test: Antibacterial activity against replicating Staphylococcus aureus measured at OD580 = 0.01; type: functional
How it was run: (§4)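 Replicating organisms in the paper's earlier-described bacteriologic medium; 200 μL of cells at OD580 0.01 exposed to DMSO vehicle or drug in 96-well plates; growth read by optical density.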

[6] = Half life in human liver microsomes; type: ADME, Microsome; how it was run: as §2
[7] = test system: Mycobacterium tuberculosis; test: Bactericidal activity against wild-type non-replicating Mycobacterium tuberculosis H37Rv assessed as reduction in CFU at 0.1 to 100 ug/ml incubated for 7 days measured at OD580 = 0.01 in presence of beta-lactamase inhibitor clavulanate by charcoal agar resazurin assay; type: functional, organism-based
[8] = test system: Mycolicibacterium smegmatis; test: Antibacterial activity against replicating Mycobacterium smegmatis measured at OD580 = 0.01; type: functional; how it was run: as §4
Escherichia coli = test: Antibacterial activity against replicating Escherichia coli measured at OD580 = 0.01; type: functional; how it was run: as §4
[9] = Stability in pH 5 non-replicating medium containing 0.5 mM NaNO2 assessed as parent compound remaining at 5 to 50 ug/ml at 37 degC measured every 12 hrs up to 144 hrs by LC-MS analysis; type: physicochemical; conditions: buffer
How it was run: (§5)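 Compound at 50 μg/mL in cell-free PBS pH 7.4, or nonreplicating medium pH 5.0 (BSA, tyloxapol, lysine, pantothenate omitted) with or without 0.5 mM NaNO2. Poorly soluble compounds at 5 μg/mL in 50:50 acetonitrile mixtures, pH readjusted to 5.0.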

[10] = test system: Mycobacterium tuberculosis; test: Bactericidal activity against wild-type non-replicating Mycobacterium tuberculosis H37Rv assessed as log reduction in CFU incubated for 7 days measured at OD580 = 0.01 in presence of 0.5 mM NaNO2 by charcoal agar resazurin assay; type: functional, organism-based; how it was run: as §3
[11] = Stability of compound in pH 7 solution assessed as parent compound remaining incubated for 4 hrs at 37 degC; type: physicochemical
Candida albicans = test: Antifungal activity against replicating Candida albicans measured at OD580 = 0.01; type: functional; how it was run: as §4
BMDM [12] = test: Cytotoxicity against C57BL6 mouse primary BMDM infected with wild-type non-replicating Mycobacterium tuberculosis H37Rv assessed as cell morphological changes at 100 ug/ml after 4 days; type: cell-based; conditions: 96 h
How it was run: (§6)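 Bone marrow macrophages (~1×10^5) from 8-week female C57Bl6 mice grown in DMEM/10% FBS/10% L-cell medium, with or without 50 ng/mL mouse IFNγ. Infected with H37Rv at MOI 1–5 for 4 h, washed, then given 100 μg/mL compound in 1% DMSO for 3 or 4 days. Lysed in 0.5% Triton X-100, CFU counted on 7H11-OADC agar; morphology observed.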

[13] = Solubility of compound in pH 7.4 solution measured after shaking for 4 hrs; type: physicochemical
How it was run: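 Solubility at pH 7.4 determined after shaking at room temperature for 4 h.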

[14] = Permeability of compound by PAMPA; type: ADME; conditions: read-out: permeability
How it was run: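 PAMPA membrane permeability by a contract lab; reported as mean Pe (10^-6 cm/s) and log Pe.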

[15] = Half life in human plasma at 1 ug/ml by LC-MS analysis; type: ADME, cell-free
Pseudomonas aeruginosa = test: Antibacterial activity against replicating Pseudomonas aeruginosa measured at OD580 = 0.01; type: functional; how it was run: as §4
[16] = Stability in pH 5 non-replicating medium assessed as parent compound remaining at 5 to 50 ug/ml at 37 degC measured every 12 hrs up to 144 hrs by LC-MS analysis; type: physicochemical; conditions: buffer; how it was run: as §5
[17] = Stability of compound in pH 12 solution assessed as parent compound remaining incubated for 4 hrs at 37 degC; type: physicochemical; conditions: read-out: Stability; how it was run: as §1
[18] = test system: Mycobacterium tuberculosis; test: Bactericidal activity against wild-type non-replicating Mycobacterium tuberculosis H37Rv infected in recombinant mouse IFN-gamma stimulated C57BL6 mouse primary BMDM assessed as log reduction in CFU at 100 ug/ml incubated for 4 days by charcoal agar resazurin assay; type: functional; how it was run: as §6
[19] = test system: Mycobacterium tuberculosis; test: Bactericidal activity against wild-type non-replicating Mycobacterium tuberculosis H37Rv assessed as log reduction in CFU at 0.7 to 0.8 ug/ml incubated for 7 days measured at OD580 = 0.01 by charcoal agar resazurin assay; type: functional
How it was run: (§7)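 Nonreplicating wild-type H37Rv at OD580 0.01 exposed to compound for 7 days. Survivors serially diluted in PBS-tyloxapol and plated on 7H11-OADC agar; colonies counted at ~3 weeks. Limit of detection 1 colony from 10 μL undiluted sample; triplicates, one of two experiments.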

[20] = Stability in pH 7.4 phosphate buffer solution assessed as parent compound remaining at 5 to 50 ug/ml at 37 degC measured every 12 hrs up to 144 hrs by LC-MS analysis; type: physicochemical; how it was run: as §5
[21] = test system: Mycobacterium tuberculosis; test: Bactericidal activity against wild-type non-replicating Mycobacterium tuberculosis H37Rv assessed as log reduction in CFU incubated for 7 days measured at OD580 = 0.1 in presence of 0.5 mM NaNO2 by charcoal agar resazurin assay; type: functional, organism-based; how it was run: as §3
[22] = test system: Mycobacterium tuberculosis; test: Bactericidal activity against wild-type non-replicating Mycobacterium tuberculosis H37Rv at 1 to 100 ug/ml incubated for 7 days measured at OD580 = 0.1 in presence of 0.06 to 1 mM NaNO2; type: functional, organism-based
How it was run: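 Wild-type H37Rv resuspended at OD580 0.1 in nonreplicating medium with NaNO2 at 0–1 mM, one plate per nitrite level. Exposed to compound for 7 days, then standard outgrowth assay to estimate survivors.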

[23] = Stability in CD-1 mouse plasma assessed as drug transformation at 1 ug/ml measured at <5 mins by LC-MS analysis; type: ADME, cell-free
[24] = Intrinsic clearance in human liver microsomes assessed per mg protein measured up to 60 mins; type: ADME, Microsome; conditions: 1 h; how it was run: as §2
[25] = Stability in mouse liver microsomes assessed as compound metabolism up to 60 mins; type: ADME, Microsome; conditions: 1 h; how it was run: as §2
[26] = test system: Mycobacterium tuberculosis; test: Bactericidal activity against wild-type non-replicating Mycobacterium tuberculosis H37Rv assessed as log reduction in CFU at 3 to 10 ug/ml incubated for 7 days measured at OD580 = 0.01 by charcoal agar resazurin assay; type: functional; how it was run: as §7
[27] = test system: Mycobacterium tuberculosis; test: Bactericidal activity against wild-type non-replicating Mycobacterium tuberculosis H37Rv assessed as drug tolerance development at 3 to 10 ug/ml incubated for 7 days measured at OD580 = 0.01 by charcoal agar resazurin assay; type: functional, organism-based
[28] = test system: Mycobacterium tuberculosis; test: Bactericidal activity against wild-type non-replicating Mycobacterium tuberculosis H37Rv infected in recombinant mouse IFN-gamma stimulated C57BL6 mouse primary BMDM assessed as log reduction in CFU at 100 ug/ml incubated for 3 days by charcoal agar resazurin assay; type: functional; how it was run: as §6
BMDM [29] = test: Cytotoxicity against C57BL6 mouse primary BMDM infected with wild-type non-replicating Mycobacterium tuberculosis H37Rv assessed as cell morphological changes at 100 ug/ml after 3 days; type: cell-based; conditions: 72 h; how it was run: as §6
[30] = test system: Mycobacterium tuberculosis; test: Potentiation of meropenem-induced bactericidal activity against wild-type replicating Mycobacterium tuberculosis H37Rv assessed as decrease in MIC90 relative to control; type: functional

SMILES | remaining at 4 h [1] [%] | CC50 at 48 h [3] [µg/mL] | t1/2 [4] [min] | Activity [5] | MIC90 (Staphylococcus aureus) [µg/mL] | t1/2 [6] [h] | MIC90 [8] [µg/mL] | MIC90 (Escherichia coli) [µg/mL] | Stability [9] | Activity [10] | MIC90 (Candida albicans) [µg/mL] | solubility at 4 h [13] [µM] | Papp [14] [×10⁻⁶ cm/s] | t1/2 [15] [h] | MIC90 (Pseudomonas aeruginosa) [µg/mL] | remaining at 4 h [17] [%] | Activity [19] [deltalog10CFU/ml] | Activity [21] | Stability [23] | CLH [24] [µL/min] | further results
CCCOC(=O)C1=C(C)CS[C@@H]2[C@H](NC(=O)COc3ccccc3)C(=O)N12 | 100 to 110 | 75.7 to 100 (≈ 194 to 256 µM) | < 5 | Active | > 100 | 1.44 | > 100 | > 100 | 100% | Dose-dependent effect | > 100 | 22.7 to 23 (≈ 8.86 to 8.98 µg/mL) | 7.28 | 2 to 3 | > 100 | 0 | 2 | Dose-dependent effect | Unstable | 8.07 | Activity [2]: inactive; Activity [7]: Active; Stability ([11]; buffer, pH 7, 4 h): 133%; Activity (BMDM [12]): Non-Toxic; Stability [16]: 100%; Activity [18]: 1 - 2 deltalog10CFU/ml; Stability [20]: 80%; Activity [22]: Active; Stability [25]: Unstable; LCK [26]: >=3.4; Activity [27]: Active
CC1=C(c2nc(C)no2)N2C(=O)[C@@H](NC(=O)COc3ccccc3)[C@H]2SC1 | 100 to 102 | > 100 | < 5 | Active | > 100 | 1.27 | > 100 | > 100 | Stable | Dose-dependent effect | > 100 | 83.7 to 84 (≈ 32.3 to 32.5 µg/mL) | 13.4 | 2 to 3 | > 100 | 0 | 2 | Dose-dependent effect | Unstable | 9.13 | remaining at 4 h ([11]; pH 7 solution, pH 7, read-out: Stability): 101%; Activity [28]: 1 - 2 deltalog10CFU/ml; Activity (BMDM [29]): Non-Toxic; Stability [25]: Unstable; LCK [26]: >=3.4; Activity [27]: Active
O=C(O)[C@H]1/C(=C/CO)O[C@@H]2CC(=O)N21 [CLAVULANIC ACID] |  |  |  |  |  |  |  |  |  |  |  |  |  |  |  |  |  |  |  |  | fold change (FC) [30]: 4
